Experimental data reported in ChEMBL document CHEMBL1799966, “Synthesis and anticancer activity of oxindole derived imidazo[1,5-a]pyrazines” (Eur J Med Chem, 2011).

Columns and labels:
Format in all cases: functional
[1] = tested on: ACHN; experiment: Anticancer activity against human ACHN cells assessed as mean cell growth at 10^-5 M after 48 hrs by SRB assay
Method in brief: (§1)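 NCI-60 primary screen run to the US NCI protocol. Compound added at a single concentration of 10^-5 M and cultures incubated 48 h. The end point was sulforhodamine B (SRB) protein staining, reported as percent growth of treated cells relative to untreated control cells.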

[2] = tested on: MCF7; experiment: Anticancer activity against human MCF7 cells assessed as mean cell growth at 10^-5 M after 48 hrs by SRB assay; method in brief: as §1
[3] = tested on: MDA-MB-468; experiment: Anticancer activity against human MDA-MB-468 cells assessed as mean cell growth at 10^-5 M after 48 hrs by SRB assay; method in brief: as §1
[4] = tested on: SR; experiment: Anticancer activity against human SR cells assessed as mean cell growth at 10^-5 M after 48 hrs by SRB assay; method in brief: as §1
[5] = tested on: DU-145; experiment: Anticancer activity against human DU145 cells assessed as mean cell growth at 10^-5 M after 48 hrs by SRB assay; method in brief: as §1
[6] = tested on: NCI-H522; experiment: Anticancer activity against human NCI-H522 cells assessed as mean cell growth at 10^-5 M after 48 hrs by SRB assay; method in brief: as §1
[7] = tested on: A498; experiment: Anticancer activity against human A498 cells assessed as mean cell growth at 10^-5 M after 48 hrs by SRB assay; method in brief: as §1
[8] = tested on: COLO 205; experiment: Anticancer activity against human COLO205 cells assessed as mean cell growth at 10^-5 M after 48 hrs by SRB assay; method in brief: as §1
[9] = tested on: IGROV-1; experiment: Anticancer activity against human IGROV1 cells assessed as mean cell growth at 10^-5 M after 48 hrs by SRB assay; method in brief: as §1
[10] = tested on: T47D; experiment: Anticancer activity against human T47D cells assessed as mean cell growth at 10^-5 M after 48 hrs by SRB assay; method in brief: as §1

COc1ccc(-c2nc(/C=C3/C(=O)Nc4ccccc43)c3ccccn23)cc1
Activity [1]: 72.54%

COc1ccc(-c2nc(/C=C3/C(=O)Nc4ccccc43)c3ccccn23)cc1OC
Activity [2]: 82.66%

O=C1Nc2ccccc2/C1=C\c1nc(-c2ccc(F)cc2)n2ccccc12
Activity [3]: 39.31%

COc1cc(-c2nc(/C=C3/C(=O)N(C)c4ccccc43)c3ccccn23)cc(OC)c1OC
Activity [4]: 98.17%

Cc1ccc(-c2nc(/C=C3/C(=O)Nc4ccc(F)cc43)c3ccccn23)cc1
Activity [5]: 74.57%

COc1ccc(-c2nc(/C=C3/C(=O)Nc4ccc(F)cc43)c3ccccn23)cc1
Activity [2]: 101.96%

Cc1ccc(-c2nc(/C=C3/C(=O)N(C)c4ccc(F)cc43)c3ccccn23)cc1
Activity [6]: 99.39%

Cc1ccc(-c2nc(/C=C3/C(=O)Nc4ccccc43)c3ccccn23)cc1
Activity [5]: 78.55%

O=C1Nc2ccccc2/C1=C\c1nc(-c2ccccc2)n2ccccc12
Activity [3]: 87.51%

O=C1Nc2ccc(F)cc2/C1=C\c1nc(-c2ccccc2F)n2ccccc12
Activity [5]: 80.9%

O=C1Nc2ccc(F)cc2/C1=C\c1nc(-c2ccc(F)cc2)n2ccccc12
Activity [7]: 97.53%

CN1C(=O)/C(=C/c2nc(-c3ccccc3F)n3ccccc23)c2cc(F)ccc21
Activity [8]: 99.95%

COc1ccc(-c2nc(/C=C3/C(=O)N(C)c4ccccc43)c3ccccn23)cc1
Activity [4]: 77.31%

CN1C(=O)/C(=C/c2nc(-c3cccc(F)c3)n3ccccc23)c2ccccc21
Activity [9]: 70.98%

CN1C(=O)/C(=C/c2nc(-c3ccccc3F)n3ccccc23)c2ccccc21
Activity [5]: 84.72%

CN1C(=O)/C(=C/c2nc(-c3ccccc3)n3ccccc23)c2ccccc21
Activity [10]: 85.21%

COc1ccc(-c2nc(/C=C3/C(=O)N(C)c4ccccc43)c3ccccn23)cc1OC
Activity [6]: 103.43%
